Results taken from publication PMC10107787 (Chemistry (Weinheim an Der Bergstrasse, Germany), 2022).

Columns and labels:
[1] = test system: Caco‐2 cell monolayers; test: Permeability across Caco-2 cell monolayers; assay type: in vitro ADME
Method in brief: (§1)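 Apical‑to‑basolateral and basolateral‑to‑apical Papp were measured across Caco‑2 monolayers. Efflux ratio is Papp BA/Papp AB. A parallel set was run with a cocktail of three inhibitors aimed at the three major efflux transporters. Papp AB is the mean±std of three repeats.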

[2] = Permeability across Caco-2 cell monolayers; assay type: in vitro ADME; details: human, Caco-2, ER (efflux ratio, Papp BA/Papp AB), Caco-2 cell monolayers, no inhibitors
Method in brief: as §1

[3] = Amide temperature coefficients by variable temperature 1H NMR; assay type: physicochemical
Method in brief: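 Variable-temperature ¹H NMR at 500 MHz with a cryoprobe, using 16 scans and a 0.7 s relaxation delay. DMSO‑d₆ series ran from 25 to 65 or 20 to 60 °C; the CDCl₃ series ran from 10 to 50 °C; both used 10 °C steps. Each NH coefficient was calculated as (δ_high−δ_low)/(T_high−T_low), in ppb/K.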

[4] = LogD7.4, miniaturized shake-flask procedure; assay type: physicochemical; details: pH 7.4
Method in brief: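 Measured in three repeats, and the reported logD is their mean.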

COc1ccc2c(O[C@@H]3C[C@H]4C(=O)N[C@]5(C(=O)NS(=O)(=O)C6CC6)C[C@H]5/C=C\CCCCN(C)C(=O)[C@@H]4C3)cc(-c3nc(C(C)C)cs3)nc2c1C [Simeprevir]
ER+Inhibitors ([1]; Caco-2, in the presence of the efflux inhibitor cocktail): highest efflux ratio | ER (efflux ratio, Papp BA/Papp AB) ([1]; Caco-2 cell monolayers, no inhibitors): largest | efflux ratio [2]: 330 | Temperature coefficient, CDCl3 ([3]; simeprevir proton 1’’’‐NH): −8.8 ppb/K | Temperature coefficient, DMSO‐d6 ([3]; simeprevir proton 1’’’‐NH): −2.5 ppb/K | Temperature coefficient, CDCl3 ([3]; simeprevir proton 13‐NH): −1.3 ppb/K | Temperature coefficient, DMSO‐d6 ([3]; simeprevir proton 13‐NH): −1.0 ppb/K | logD [4]: 3.7

COC(=O)N[C@H](C(=O)N[C@@H](Cc1ccccc1)[C@@H](O)CN(Cc1ccc(-c2ccccn2)cc1)NC(=O)[C@@H](NC(=O)OC)C(C)(C)C)C(C)(C)C [Atazanavir]
efflux ratio [2]: 40 | Temperature coefficient, CDCl3 ([3]; atazanavir proton 4‐NH): −2.0 ppb/K | Temperature coefficient, DMSO‐d6 ([3]; atazanavir proton 4‐NH): −9.8 ppb/K | Temperature coefficient, DMSO‐d6 ([3]; atazanavir proton 7‐NH): −4.3 ppb/K | Temperature coefficient, DMSO‐d6 ([3]; atazanavir proton 12‐NH): −3.5 ppb/K | Temperature coefficient, CDCl3 ([3]; atazanavir proton 15‐NH): −1.0 ppb/K | Temperature coefficient, DMSO‐d6 ([3]; atazanavir proton 15‐NH): −6.5 ppb/K

COC(=O)N[C@H](C(=O)N1CCC[C@H]1c1nc(-c2ccc(-c3ccc(-c4c[nH]c([C@@H]5CCCN5C(=O)[C@@H](NC(=O)OC)C(C)C)n4)cc3)cc2)c[nH]1)C(C)C [Daclatasvir]
efflux ratio [2]: 38 | Temperature coefficient, CDCl3 ([3]; daclatasvir proton 2’’’‐NH): −3.3 ppb/K | Temperature coefficient, DMSO‐d6 ([3]; daclatasvir proton 2’’’‐NH): −3.8 ppb/K | logD [4]: 3.9

C=C[C@@H]1C[C@]1(NC(=O)[C@@H]1C[C@@H](Oc2ncc(OC)c3ccc(Cl)cc23)CN1C(=O)[C@@H](NC(=O)OC(C)(C)C)C(C)(C)C)C(=O)NS(=O)(=O)C1CC1 [Asunaprevir]
efflux ratio [2]: 270 | Temperature coefficient, CDCl3 ([3]; asunaprevir proton 1’’’‐NH): −4.3 ppb/K | Temperature coefficient, DMSO‐d6 ([3]; asunaprevir proton 1’’’‐NH): −2.8 ppb/K | Temperature coefficient, CDCl3 ([3]; asunaprevir proton 1’’’’‐NH): −4.3 ppb/K | Temperature coefficient, DMSO‐d6 ([3]; asunaprevir proton 1’’’’‐NH): −3.5 ppb/K | Temperature coefficient, CDCl3 ([3]; asunaprevir proton 2’‐NH): −0.3 ppb/K | Temperature coefficient, DMSO‐d6 ([3]; asunaprevir proton 2’‐NH): 1.5 ppb/K | logD [4]: 3.1
